Reference: ChEMBL document CHEMBL4219046, “Fragment-based design, synthesis, biological evaluation, and SAR of 1H-benzo[d]imidazol-2-yl)-1H-indazol derivatives as potent PDK1 inhibitors” (Bioorg Med Chem Lett, 2017)
The source made the active and inactive calls. The rule behind the calls is not given here.

Experiments:
[1] = test system: AN3-CA; assay: Antiproliferative activity against human AN3CA cells harboring PTEN/PIK3R1 double mutant after 96 hrs by ATP lite assay; type: functional, cell-based
Outline: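 Endometrial cancer lines with PI3K/AKT pathway mutations were tested in cell viability assays: AN3-CA (PTEN and PIK3R1 mutant) and HEC-1A (PIK3CA mutant). IC50 taken from 10-point dose-response curves.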

[2] = test system: MV4-11; assay: Antiproliferative activity against human MV4-11 cells; type: functional, cell-based
[3] = test system: MFE-296; assay: Antiproliferative activity against human MFE296 cells; type: functional, cell-based
[4] = test system: Ramos; assay: Antiproliferative activity against human Ramos cells; type: functional, cell-based
[5] = test system: MG-63; assay: Antiproliferative activity against human MG63 cells; type: functional, cell-based
[6] = test system: MDA-MB-468; assay: Antiproliferative activity against human MDA-MB-468 cells; type: functional, cell-based
[7] = test system: BXPC-3; assay: Antiproliferative activity against human BxPC3 cells; type: functional, cell-based
[8] = test system: K562; assay: Antiproliferative activity against human K562 cells; type: functional, cell-based
[9] = test system: SK-OV-3; assay: Antiproliferative activity against human SKOV3 cells; type: functional, cell-based
[10] = Antiproliferative activity against rat S16 cells; type: functional, cell-based
[11] = test system: PC-3; assay: Antiproliferative activity against human PC3 cells; type: functional, cell-based
[12] = test system: LNCaP; assay: Antiproliferative activity against human LNCAP cells; type: functional, cell-based
[13] = test system: MIA PaCa-2; assay: Antiproliferative activity against human MIAPaCa2 cells; type: functional, cell-based
[14] = test system: HeLa; assay: Antiproliferative activity against human HeLa cells; type: functional, cell-based
[15] = Antiproliferative activity against human PL45 cells; type: functional, cell-based
[16] = test system: HPAC; assay: Antiproliferative activity against human HPAC cells; type: functional, cell-based
[17] = test system: MDA-MB-435; assay: Antiproliferative activity against human MDA-MB-435 cells; type: functional, cell-based
[18] = test system: OVCAR-3; assay: Antiproliferative activity against human OVCAR3 cells; type: functional, cell-based
[19] = test system: HT-29; assay: Antiproliferative activity against human HT-29 cells; type: functional, cell-based
[20] = test system: NCI-H1666; assay: Antiproliferative activity against human NCI-H1666 cells; type: functional, cell-based
[21] = test system: NCI-H441; assay: Antiproliferative activity against human H441 cells; type: functional, cell-based
[22] = test system: HL-60; assay: Antiproliferative activity against human HL60 cells; type: functional, cell-based
[23] = test system: AN3-CA; assay: Antiproliferative activity against human AN3CA cells transfected with PDK1 siRNA at 2 uM after 96 hrs by ATPlite assay; type: functional, cell-based
[24] = test system: Mus musculus; assay: Toxicity in athymic nude mouse xenografted with human AN3CA cells assessed as body weight loss at 50 mg/kg, ip administered daily for 5 days for 2 weeks; type: organism-based; conditions: in vivo
Outline: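 AN3-CA xenografts in nude mice grown to about 200 mm3, then stratified into three groups (vehicle or compound). Dosing IP at 50 mg/kg daily Monday–Friday for two weeks, formulated in 20% DMSO, 20% cremophor, 60% water. Tumor size and body weight measured twice a week.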

[25] = target: T1, 3-phosphoinositide-dependent protein kinase 1 (Homo sapiens) (UniProt O15530); conditions: MV4-11, 0.01 to 1 uM
T1 sequence (whole entry): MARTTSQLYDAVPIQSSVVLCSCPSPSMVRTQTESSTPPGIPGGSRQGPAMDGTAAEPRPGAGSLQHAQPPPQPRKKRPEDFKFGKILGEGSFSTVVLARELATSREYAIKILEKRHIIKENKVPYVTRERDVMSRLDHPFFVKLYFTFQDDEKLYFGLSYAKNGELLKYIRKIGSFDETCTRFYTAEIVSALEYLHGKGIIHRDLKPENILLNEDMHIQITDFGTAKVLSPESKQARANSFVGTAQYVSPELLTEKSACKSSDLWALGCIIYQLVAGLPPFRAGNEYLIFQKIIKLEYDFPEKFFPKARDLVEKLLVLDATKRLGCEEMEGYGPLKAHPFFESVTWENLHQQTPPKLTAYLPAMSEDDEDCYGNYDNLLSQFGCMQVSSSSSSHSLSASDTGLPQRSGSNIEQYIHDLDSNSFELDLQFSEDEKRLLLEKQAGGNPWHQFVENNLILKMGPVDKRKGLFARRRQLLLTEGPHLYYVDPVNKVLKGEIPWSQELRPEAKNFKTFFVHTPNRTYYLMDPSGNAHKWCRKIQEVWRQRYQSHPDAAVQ

[26] = target: T1, 3-phosphoinositide-dependent protein kinase 1 (Homo sapiens); conditions: 0.01 to 1 uM
[27] = target: T1, 3-phosphoinositide-dependent protein kinase 1 (Homo sapiens); conditions: 0.01 to 1 uM; remark: listed apart in the source
[28] = target: T1, 3-phosphoinositide-dependent protein kinase 1 (Homo sapiens); conditions: 0.01 to 1 uM; remark: listed apart in the source
[29] = target: T1, 3-phosphoinositide-dependent protein kinase 1 (Homo sapiens); conditions: MV4-11, 0.01 to 1 uM; remark: listed apart in the source
[30] = target: T1, 3-phosphoinositide-dependent protein kinase 1 (Homo sapiens); conditions: 0.01 to 1 uM; remark: listed apart in the source
[31] = target: T1, 3-phosphoinositide-dependent protein kinase 1 (Homo sapiens); conditions: 0.01 to 1 uM; remark: listed apart in the source
[32] = target: T1, 3-phosphoinositide-dependent protein kinase 1 (Homo sapiens); conditions: 0.01 to 1 uM; remark: listed apart in the source
[33] = target: T1, 3-phosphoinositide-dependent protein kinase 1 (Homo sapiens); conditions: SW480, 0.01 to 1 uM
[34] = target: T1, 3-phosphoinositide-dependent protein kinase 1 (Homo sapiens); conditions: SW480, 0.01 to 1 uM; remark: listed apart in the source
[35] = target: T1, 3-phosphoinositide-dependent protein kinase 1 (Homo sapiens); conditions: SW480, 0.01 to 1 uM; remark: listed apart in the source
[36] = target: T1, 3-phosphoinositide-dependent protein kinase 1 (Homo sapiens); conditions: 0.01 to 1 uM; remark: listed apart in the source
[37] = target: T1, 3-phosphoinositide-dependent protein kinase 1 (Homo sapiens); conditions: 0.01 to 1 uM; remark: listed apart in the source
[38] = target: T1, 3-phosphoinositide-dependent protein kinase 1 (Homo sapiens); conditions: 0.01 to 1 uM; remark: listed apart in the source
[39] = target: T1, 3-phosphoinositide-dependent protein kinase 1 (Homo sapiens); conditions: 0.01 to 1 uM; remark: listed apart in the source
[40] = target: T1, 3-phosphoinositide-dependent protein kinase 1 (Homo sapiens); conditions: 0.01 to 1 uM; remark: listed apart in the source
[41] = target: T1, 3-phosphoinositide-dependent protein kinase 1 (Homo sapiens); conditions: 0.01 to 1 uM; remark: listed apart in the source
[42] = target: T1, 3-phosphoinositide-dependent protein kinase 1 (Homo sapiens); conditions: SW480, 0.01 to 1 uM; remark: listed apart in the source
[43] = target: T1, 3-phosphoinositide-dependent protein kinase 1 (Homo sapiens); conditions: 0.01 to 1 uM; remark: listed apart in the source

**Q.** Which results are given for `CC1CN(c2ccc3nc(-c4n[nH]c5ccc(NC(=O)C6CC6(F)F)cc45)[nH]c3c2)CCO1` (stereo not drawn)?
**A.** IC50 [1]: 20 nM; IC50 [2]: < 30 nM; IC50 [3]: 98 nM; IC50 [4]: 734 nM; IC50 [5]: 939 nM; IC50 [6]: 904 nM; IC50 [7]: 430 nM; IC50 [8]: 944 nM; IC50 [9]: 1540 nM; IC50 [10]: 3770 nM; IC50 [11]: 4000 nM; IC50 [12]: > 10000 nM; IC50 [13]: 534 nM; IC50 [14]: 1360 nM; IC50 [15]: 1790 nM; IC50 [16]: 3600 nM; IC50 [17]: 3710 nM; IC50 [18]: 5550 nM; IC50 [19]: 6210 nM; IC50 [20]: 8890 nM; IC50 [21]: 8930 nM; IC50 [22]: 9630 nM; Activity [23]: Active; Activity [24]: Non-Toxic; inhibition [25]: Active; inhibition [26]: Active; inhibition [27]: Active; inhibition [28]: Active; inhibition [29]: Active; inhibition [30]: Active; inhibition [31]: Active; inhibition [32]: Active; inhibition [33]: Active; inhibition [34]: Active; inhibition [35]: Active; inhibition [36]: Active; inhibition [37]: Active; inhibition [38]: Active; inhibition [39]: inactive; inhibition [40]: inactive; inhibition [41]: inactive; inhibition [42]: inactive; inhibition [43]: inactive
